Consider 1 compound from ChEMBL document CHEMBL4433207, “Novel Isoxazole Derivatives with Potent FXR Agonistic Activity Prevent Acetaminophen-Induced Liver Injury” (ACS Med Chem Lett, 2019).

The target in assay [1] is T1, Oxysterols receptor LXR-alpha (Homo sapiens) (UniProt Q13133).
T1 sequence (whole entry): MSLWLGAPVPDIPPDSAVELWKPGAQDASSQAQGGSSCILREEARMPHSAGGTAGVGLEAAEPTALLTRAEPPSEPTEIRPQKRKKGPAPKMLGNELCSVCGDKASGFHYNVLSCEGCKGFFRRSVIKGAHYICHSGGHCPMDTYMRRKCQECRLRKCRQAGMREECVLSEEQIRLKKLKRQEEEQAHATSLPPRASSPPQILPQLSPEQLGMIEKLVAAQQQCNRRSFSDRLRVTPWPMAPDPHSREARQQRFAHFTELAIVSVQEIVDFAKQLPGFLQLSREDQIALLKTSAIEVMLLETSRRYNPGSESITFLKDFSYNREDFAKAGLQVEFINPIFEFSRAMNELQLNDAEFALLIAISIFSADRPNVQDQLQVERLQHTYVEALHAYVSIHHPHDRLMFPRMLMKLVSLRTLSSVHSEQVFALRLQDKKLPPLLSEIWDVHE
Briefly: Transactivation of Gal4-fused LXRalpha LBD (unknown origin) expressed in HepG2 cells at 10 uM after 18 hrs by dual-glo luciferase assay. The assay is classed as cell-based.

For assay [2], the target named is T2, Oxysterols receptor LXR-beta (Homo sapiens) (UniProt P55055).
T2 sequence (whole entry): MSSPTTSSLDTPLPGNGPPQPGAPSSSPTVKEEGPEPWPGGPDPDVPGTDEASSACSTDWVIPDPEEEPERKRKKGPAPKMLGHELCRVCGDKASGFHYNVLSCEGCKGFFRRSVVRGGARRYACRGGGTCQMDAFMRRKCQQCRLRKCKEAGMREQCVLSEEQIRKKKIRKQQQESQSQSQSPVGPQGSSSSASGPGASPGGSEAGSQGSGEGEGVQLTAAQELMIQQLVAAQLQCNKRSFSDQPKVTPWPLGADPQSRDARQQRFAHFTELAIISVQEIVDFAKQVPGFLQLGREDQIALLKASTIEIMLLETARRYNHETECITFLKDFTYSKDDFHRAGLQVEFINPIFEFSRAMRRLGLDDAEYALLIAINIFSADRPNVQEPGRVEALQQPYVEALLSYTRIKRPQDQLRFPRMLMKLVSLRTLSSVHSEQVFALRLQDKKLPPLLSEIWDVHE
The experiment in a line: Transactivation of Gal4-fused LXRbeta LBD (unknown origin) expressed in HepG2 cells at 10 uM after 18 hrs by dual-glo luciferase assay. Type of assay: cell-based.

Assay [3] has as its target T3, Peroxisome proliferator-activated receptor gamma (Homo sapiens) (UniProt P37231).
T3 sequence (whole entry): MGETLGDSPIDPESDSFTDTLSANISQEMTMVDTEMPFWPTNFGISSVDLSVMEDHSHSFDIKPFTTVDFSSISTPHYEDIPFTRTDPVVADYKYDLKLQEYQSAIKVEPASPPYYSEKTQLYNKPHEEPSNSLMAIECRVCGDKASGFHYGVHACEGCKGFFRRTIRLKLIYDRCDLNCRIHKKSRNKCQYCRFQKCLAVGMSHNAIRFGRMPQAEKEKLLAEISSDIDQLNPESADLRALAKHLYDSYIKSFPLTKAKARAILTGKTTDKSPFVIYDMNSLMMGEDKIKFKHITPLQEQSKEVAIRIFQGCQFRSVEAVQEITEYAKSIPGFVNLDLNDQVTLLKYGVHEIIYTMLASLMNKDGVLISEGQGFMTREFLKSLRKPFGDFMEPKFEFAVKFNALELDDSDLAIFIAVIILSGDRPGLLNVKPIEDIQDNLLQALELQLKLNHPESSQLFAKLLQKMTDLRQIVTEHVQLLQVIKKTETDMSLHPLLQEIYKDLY
The experiment in a line: Transactivation of Gal4-fused PPARgamma LBD (unknown origin) expressed in HepG2 cells at 10 uM after 18 hrs by dual-glo luciferase assay. The assay is classed as cell-based.

Assay [4] concerns Mus musculus. Briefly: In-vivo agonist activity at FXR in C57BL/6N N mouse assessed as upregulation of SHP mRNA level at 10 mg/kg, po dosed daily via gavage for 3 days by RT-PCR analysis. The assay is classed as functional, organism-based. An outline of the steps: (§1)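 Mice dosed 10 mg/kg daily for 3 days, by gavage or i.p. Total liver RNA analysed by quantitative real-time PCR for SHP or BSEP mRNA, normalized to GAPDH mRNA; mean ± SEM of four mice per group.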

Assay [5] deals with Mus musculus. Briefly: In-vivo agonist activity at FXR in C57BL/6N N mouse assessed as upregulation of BSEP mRNA level at 10 mg/kg, po dosed daily via gavage for 3 days by RT-PCR analysis. The assay is classed as functional, organism-based. The method in brief:
as §1

Assay [6] concerns Mus musculus. The experiment in a line: Hepatoprotective activity against APAP-induced acute liver injury in C57BL/6N mouse assessed as reduction in plasma AST levels at 30 mg/kg, po administered 45 mins after APAP challenge. The assay is classed as functional, organism-based. An outline of the steps: (§2)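 C57Bl6 mice given a single 500 mg/kg APAP dose, with test agent at 30 mg/kg; surviving mice sacrificed 24 h later, blood and liver collected. Endpoints: serum AST/ALT, liver H&E histology, hepatic Ugt1a1/Ugt2b1/Sult1a1 mRNA, hepatic GSH, SOD activity and MDA, and plasma APAP, APAP-glucuronide and APAP-sulfate by LC–MS/MS. Mean ± SEM, 5–8 animals per group.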

The subject of assay [7] is Mus musculus. Briefly: Hepatoprotective activity against APAP-induced acute liver injury in C57BL/6N mouse assessed as reduction in plasma ALT levels at 30 mg/kg, po administered 45 mins after APAP challenge. Type of assay: functional, organism-based. An outline of the steps: as §2
Assay [8] relates to Mus musculus. Briefly: Hepatoprotective activity against APAP-induced acute liver injury in C57BL/6N mouse assessed as reduction in liver necrosis at 30 mg/kg, po administered 45 mins after APAP challenge by H and E staining based microscopic method. The assay is classed as functional, organism-based. An outline of the steps:
as §2

In assay [9] the test system is Mus musculus. The experiment in a line: Hepatoprotective activity against APAP-induced acute liver injury in C57BL/6N mouse assessed as upregulation of UGT1A1 mRNA levels at 30 mg/kg, po administered 45 mins after APAP challenge. The assay is classed as functional, organism-based. The method in brief:
as §2

For assay [10], the system named is Mus musculus. The experiment in a line: Hepatoprotective activity against APAP-induced acute liver injury in C57BL/6N mouse assessed as upregulation of UGT2B1 mRNA levels at 30 mg/kg, po administered 45 mins after APAP challenge. Type of assay: functional, organism-based. The method in brief:
as §2

The subject of assay [11] is Mus musculus. Briefly: Hepatoprotective activity against APAP-induced acute liver injury in C57BL/6N mouse assessed as upregulation of SULT1A1 mRNA levels at 30 mg/kg, po administered 45 mins after APAP challenge. The assay is classed as functional, organism-based. An outline of the steps:
as §2

The subject of assay [12] is Mus musculus. The experiment in a line: Hepatoprotective activity against APAP-induced acute liver injury in C57BL/6N mouse assessed as increase in GSH levels at 30 mg/kg, po administered 45 mins after APAP challenge. The assay is classed as functional, organism-based. An outline of the steps:
as §2

Assay [13] deals with Mus musculus. Briefly: Hepatoprotective activity against APAP-induced acute liver injury in C57BL/6N mouse assessed as reduction in lipid peroxidation by measuring MDA levels at 30 mg/kg, po administered 45 mins after APAP challenge. Type of assay: functional, organism-based. An outline of the steps:
as §2

Assay [14] has as its system Mus musculus. Briefly: Hepatoprotective activity against APAP-induced acute liver injury in C57BL/6N mouse assessed as increase in APAP metabolism by measuring increase in APAP-sulfate level at 30 mg/kg, po administered 45 min after APAP challenge by LC-MS/MS analysis. Type of assay: functional, organism-based. The method in brief: as §2
The test system of assay [15] is Mus musculus. Briefly: In-vivo agonist activity at FXR in C57BL/6N N mouse assessed as upregulation of BSEP mRNA level at 10 mg/kg, ip dosed daily […] for 3 days by RT-PCR analysis. Type of assay: functional, organism-based. The method in brief:
as §1

Structures are written as SMILES. Activity calls are given as the source filed them. The rule behind the calls is not given here.

For `CC(C)c1onc(-c2c(Cl)cccc2Cl)c1COc1ccc(COc2ccc(C(=O)O)cc2)cc1`, the result in assay [1], in [2] and in assay [3] was inactive. In addition, the result in the assay with Mus musculus [4], with Mus musculus [5], in the assay on Mus musculus [6], in the assay with Mus musculus [7], in the assay with Mus musculus [8] and with Mus musculus [9] was Active. Also, the result in the assay with Mus musculus [10], with Mus musculus [11], in the assay with Mus musculus [12], in the assay with Mus musculus [13], in the assay with Mus musculus [14] and in the assay on Mus musculus [15] was Active.
